Measurements from ChEMBL document CHEMBL4689842, “EUbOPEN Chemogenomics Library wave 1” (2021).
Values joined by “and” are separate entries in the source; they are usually repeats but may differ in a detail not shown here. Identical values can stand only once.

System: Fibroblast
Assay: Multiplex assay against human fibroblast
Format: toxicity, cell-based
Outline: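 On a CQ1 microscope at 37°C and 5% CO2, live cells were imaged after compound addition. They had been stained at seeding with Hoechst33342, BioTracker Green Microtubule Cytoskeleton Dye, MitoTracker Red and Annexin V Alexa Fluor 680. CellPathfinder machine-learning gating assigned cells to Hoechst high-intensity objects or normal cells, normal cells to healthy, pyknosed or fragmented nuclei, and pyknosed cells to mitotic or apoptotic. Tubulin, mitochondrial-mass and membrane-permeability phenotypes are per cents of healthy-nucleus cells.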

[1] = 12 h, 1 µM, compound concentration 1 uM, replicate 1
[2] = 12 h, 1 µM, compound concentration 1 uM, replicate 2
[3] = 12 h, 10 µM, compound concentration 10 uM, replicate 1
[4] = 12 h, 10 µM, compound concentration 10 uM, replicate 2
[5] = 24 h, 1 µM, compound concentration 1 uM, replicate 1
[6] = 24 h, 1 µM, compound concentration 1 uM, replicate 2
[7] = 24 h, 10 µM, compound concentration 10 uM, replicate 1
[8] = 24 h, 10 µM, compound concentration 10 uM, replicate 2
[9] = 48 h, 1 µM, compound concentration 1 uM, replicate 1
[10] = 48 h, 1 µM, compound concentration 1 uM, replicate 2
[11] = 48 h, 10 µM, compound concentration 10 uM, replicate 1
[12] = 48 h, 10 µM, compound concentration 10 uM, replicate 2

## Cc1c[nH]c2nccc(Oc3c(F)cc(Nc4cc(Cl)nc(N)n4)cc3F)c12 [BAY-549]
[1]
  Population Apoptotic (%): 54%
  Population Fragmented Nuclei (%): 25%
  Population Healthy Nuclei (%): 41%
  Population Hoechst High Intensity Objects (%): 12%
  Population Membrane Permeable-Phenotype (%): 32%
  Population Mitochondria Different-Phenotype (%): 3%
  Population Mitotic Cells (%): 46%
  Population Normal (%): 87%
  Population Pyknosed Nuclei (%): 33%
  Population Tubulin-Different-Phenotype (%): 38%
  Total Cell Count: 172
[2]
  Population Apoptotic (%): 44%
  Population Fragmented Nuclei (%): 12%
  Population Healthy Nuclei (%): 73%
  Population Hoechst High Intensity Objects (%): 5%
  Population Membrane Permeable-Phenotype (%): 4%
  Population Mitochondria Different-Phenotype (%): 6%
  Population Mitotic Cells (%): 55%
  Population Normal (%): 94%
  Population Pyknosed Nuclei (%): 14%
  Population Tubulin-Different-Phenotype (%): 12%
  Total Cell Count: 68
[3]
  Population Apoptotic (%): 66%
  Population Fragmented Nuclei (%): 23%
  Population Healthy Nuclei (%): 31%
  Population Hoechst High Intensity Objects (%): 10%
  Population Membrane Permeable-Phenotype (%): 21%
  Population Mitochondria Different-Phenotype (%): 0%
  Population Mitotic Cells (%): 33%
  Population Normal (%): 90%
  Population Pyknosed Nuclei (%): 45%
  Population Tubulin-Different-Phenotype (%): 21%
  Total Cell Count: 130
[4]
  Population Apoptotic (%): 40%
  Population Fragmented Nuclei (%): 17%
  Population Healthy Nuclei (%): 65%
  Population Hoechst High Intensity Objects (%): 6%
  Population Membrane Permeable-Phenotype (%): 7%
  Population Mitochondria Different-Phenotype (%): 10%
  Population Mitotic Cells (%): 60%
  Population Normal (%): 93%
  Population Pyknosed Nuclei (%): 17%
  Population Tubulin-Different-Phenotype (%): 10%
  Total Cell Count: 62
[5]
  Population Apoptotic (%): 50%
  Population Fragmented Nuclei (%): 32%
  Population Healthy Nuclei (%): 40%
  Population Hoechst High Intensity Objects (%): 10%
  Population Membrane Permeable-Phenotype (%): 26%
  Population Mitochondria Different-Phenotype (%): 9%
  Population Mitotic Cells (%): 50%
  Population Normal (%): 89%
  Population Pyknosed Nuclei (%): 27%
  Population Tubulin-Different-Phenotype (%): 34%
  Total Cell Count: 170
[6]
  Population Apoptotic (%): 46%
  Population Fragmented Nuclei (%): 8%
  Population Healthy Nuclei (%): 71%
  Population Hoechst High Intensity Objects (%): 3%
  Population Membrane Permeable-Phenotype (%): 5%
  Population Mitochondria Different-Phenotype (%): 7%
  Population Mitotic Cells (%): 53%
  Population Normal (%): 96%
  Population Pyknosed Nuclei (%): 20%
  Population Tubulin-Different-Phenotype (%): 18%
  Total Cell Count: 77
[7]
  Population Apoptotic (%): 70%
  Population Fragmented Nuclei (%): 44%
  Population Healthy Nuclei (%): 30%
  Population Hoechst High Intensity Objects (%): 21%
  Population Membrane Permeable-Phenotype (%): 13%
  Population Mitochondria Different-Phenotype (%): 13%
  Population Mitotic Cells (%): 30%
  Population Normal (%): 78%
  Population Pyknosed Nuclei (%): 25%
  Population Tubulin-Different-Phenotype (%): 33%
  Total Cell Count: 152
[8]
  Population Apoptotic (%): 71%
  Population Fragmented Nuclei (%): 12%
  Population Healthy Nuclei (%): 62%
  Population Hoechst High Intensity Objects (%): 5%
  Population Membrane Permeable-Phenotype (%): 11%
  Population Mitochondria Different-Phenotype (%): 20%
  Population Mitotic Cells (%): 28%
  Population Normal (%): 94%
  Population Tubulin-Different-Phenotype (%): 20%
  Total Cell Count: 59
[9]
  Population Apoptotic (%): 66%
  Population Fragmented Nuclei (%): 41%
  Population Healthy Nuclei (%): 46%
  Population Hoechst High Intensity Objects (%): 14%
  Population Membrane Permeable-Phenotype (%): 13%
  Population Mitochondria Different-Phenotype (%): 1%
  Population Mitotic Cells (%): 33%
  Population Normal (%): 85%
  Population Pyknosed Nuclei (%): 12%
  Population Tubulin-Different-Phenotype (%): 19%
  Total Cell Count: 170
[10]
  Population Apoptotic (%): 100%
  Population Fragmented Nuclei (%): 26%
  Population Healthy Nuclei (%): 72%
  Population Hoechst High Intensity Objects (%): 11%
  Population Membrane Permeable-Phenotype (%): 10%
  Population Mitotic Cells (%): 0%
  Population Normal (%): 88%
  Population Pyknosed Nuclei (%): 0%
  Population Tubulin-Different-Phenotype (%): 5%
  Total Cell Count: 184
[11]
  Population Apoptotic (%): 80%
  Population Fragmented Nuclei (%): 56%
  Population Healthy Nuclei (%): 29%
  Population Hoechst High Intensity Objects (%): 20%
  Population Membrane Permeable-Phenotype (%): 16%
  Population Mitochondria Different-Phenotype (%): 16%
  Population Mitotic Cells (%): 20%
  Population Normal (%): 79%
  Population Pyknosed Nuclei (%): 13%
  Population Tubulin-Different-Phenotype (%): 23%
  Total Cell Count: 180
[12]
  Population Apoptotic (%): 57%
  Population Fragmented Nuclei (%): 50%
  Population Healthy Nuclei (%): 45%
  Population Hoechst High Intensity Objects (%): 17%
  Population Membrane Permeable-Phenotype (%): 5%
  Population Mitochondria Different-Phenotype (%): 10%
  Population Mitotic Cells (%): 42%
  Population Normal (%): 82%
  Population Pyknosed Nuclei (%): 3%
  Population Tubulin-Different-Phenotype (%): 6%
  Total Cell Count: 239

## Cc1cc(C)c(-n2ccn3nc(-c4cccnc4)cc23)cc1NC(=O)c1cc(C#N)cc(S(F)(F)(F)(F)F)c1 [BAY-826]
[1]
  Population Apoptotic (%): 67% and 71%
  Population Fragmented Nuclei (%): 37% and 21%
  Population Healthy Nuclei (%): 48% and 63%
  Population Hoechst High Intensity Objects (%): 11% and 19%
  Population Mitochondria Different-Phenotype (%): 3% and 8%
  Population Mitotic Cells (%): 32% and 28%
  Population Normal (%): 88% and 80%
  Population Pyknosed Nuclei (%): 14% and 15%
  Total Cell Count: 241 and 313
[2]
  Population Apoptotic (%): 50% and 91%
  Population Fragmented Nuclei (%): 55% and 58%
  Population Healthy Nuclei (%): 37% and 19%
  Population Hoechst High Intensity Objects (%): 23% and 34%
  Population Membrane Permeable-Phenotype (%): 20% and 36%
  Population Normal (%): 76% and 65%
  Population Pyknosed Nuclei (%): 7% and 21%
  Population Tubulin-Different-Phenotype (%): 30% and 54%
  Total Cell Count: 71 and 85
[5]
  Population Apoptotic (%): 52% and 37%
  Population Fragmented Nuclei (%): 23% and 21%
  Population Healthy Nuclei (%): 54% and 63%
  Population Hoechst High Intensity Objects (%): 12% and 18%
  Population Mitochondria Different-Phenotype (%): 8% and 4%
  Population Mitotic Cells (%): 47% and 62%
  Population Normal (%): 87% and 81%
  Population Pyknosed Nuclei (%): 21% and 14%
  Total Cell Count: 231 and 326
[6]
  Population Fragmented Nuclei (%): 54% and 59%
  Population Healthy Nuclei (%): 35% and 19%
  Population Hoechst High Intensity Objects (%): 36% and 28%
  Population Normal (%): 64% and 71%
  Population Pyknosed Nuclei (%): 10% and 20%
  Population Tubulin-Different-Phenotype (%): 29% and 58%
  Total Cell Count: 75 and 87
